Test results from ChEMBL document CHEMBL1127017.

How the values were obtained:
[1] = target: T1, Progesterone receptor (Rattus norvegicus) (UniProt Q63449); assay: Relative binding affinity for progesterone receptor in a competitive radiometric binding assay relative to the affinity of R5020 as tracer
T1 sequence (whole entry): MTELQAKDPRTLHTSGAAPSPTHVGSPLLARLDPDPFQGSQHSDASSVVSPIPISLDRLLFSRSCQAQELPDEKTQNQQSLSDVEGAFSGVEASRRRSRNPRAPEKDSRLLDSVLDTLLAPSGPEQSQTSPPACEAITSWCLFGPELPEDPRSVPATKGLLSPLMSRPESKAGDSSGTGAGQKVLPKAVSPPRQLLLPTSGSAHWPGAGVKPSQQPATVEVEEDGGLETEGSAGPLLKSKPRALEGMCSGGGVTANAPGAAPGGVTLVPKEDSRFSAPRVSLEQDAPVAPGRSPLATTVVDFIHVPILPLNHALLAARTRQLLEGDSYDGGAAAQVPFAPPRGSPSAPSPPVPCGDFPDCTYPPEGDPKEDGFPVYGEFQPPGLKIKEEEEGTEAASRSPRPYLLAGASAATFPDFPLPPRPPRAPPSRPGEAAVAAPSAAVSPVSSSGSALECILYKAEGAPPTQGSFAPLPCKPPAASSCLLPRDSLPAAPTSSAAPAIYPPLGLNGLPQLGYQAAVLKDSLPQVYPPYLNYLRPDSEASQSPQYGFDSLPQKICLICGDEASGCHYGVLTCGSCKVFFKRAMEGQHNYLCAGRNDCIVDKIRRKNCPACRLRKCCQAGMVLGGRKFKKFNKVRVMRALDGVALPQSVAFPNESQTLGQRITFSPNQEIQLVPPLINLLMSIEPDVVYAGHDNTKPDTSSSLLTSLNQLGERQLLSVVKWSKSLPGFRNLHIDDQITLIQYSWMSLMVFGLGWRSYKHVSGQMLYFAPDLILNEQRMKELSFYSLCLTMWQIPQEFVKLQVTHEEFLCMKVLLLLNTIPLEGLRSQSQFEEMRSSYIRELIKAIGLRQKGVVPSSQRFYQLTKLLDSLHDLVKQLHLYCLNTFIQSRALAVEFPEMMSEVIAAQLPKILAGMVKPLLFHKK
Procedure, shortened: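 The R5020 standard is defined as 100%, and binding of other ligands is expressed as a percentage relative to it.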

[2] = target: T2, Mineralocorticoid receptor (Rattus norvegicus) (UniProt P22199); assay: Relative binding affinity for the rat kidney mineralocorticoid receptor (MR) relative to the affinity of aldosterone as tracer
T2 sequence (whole entry): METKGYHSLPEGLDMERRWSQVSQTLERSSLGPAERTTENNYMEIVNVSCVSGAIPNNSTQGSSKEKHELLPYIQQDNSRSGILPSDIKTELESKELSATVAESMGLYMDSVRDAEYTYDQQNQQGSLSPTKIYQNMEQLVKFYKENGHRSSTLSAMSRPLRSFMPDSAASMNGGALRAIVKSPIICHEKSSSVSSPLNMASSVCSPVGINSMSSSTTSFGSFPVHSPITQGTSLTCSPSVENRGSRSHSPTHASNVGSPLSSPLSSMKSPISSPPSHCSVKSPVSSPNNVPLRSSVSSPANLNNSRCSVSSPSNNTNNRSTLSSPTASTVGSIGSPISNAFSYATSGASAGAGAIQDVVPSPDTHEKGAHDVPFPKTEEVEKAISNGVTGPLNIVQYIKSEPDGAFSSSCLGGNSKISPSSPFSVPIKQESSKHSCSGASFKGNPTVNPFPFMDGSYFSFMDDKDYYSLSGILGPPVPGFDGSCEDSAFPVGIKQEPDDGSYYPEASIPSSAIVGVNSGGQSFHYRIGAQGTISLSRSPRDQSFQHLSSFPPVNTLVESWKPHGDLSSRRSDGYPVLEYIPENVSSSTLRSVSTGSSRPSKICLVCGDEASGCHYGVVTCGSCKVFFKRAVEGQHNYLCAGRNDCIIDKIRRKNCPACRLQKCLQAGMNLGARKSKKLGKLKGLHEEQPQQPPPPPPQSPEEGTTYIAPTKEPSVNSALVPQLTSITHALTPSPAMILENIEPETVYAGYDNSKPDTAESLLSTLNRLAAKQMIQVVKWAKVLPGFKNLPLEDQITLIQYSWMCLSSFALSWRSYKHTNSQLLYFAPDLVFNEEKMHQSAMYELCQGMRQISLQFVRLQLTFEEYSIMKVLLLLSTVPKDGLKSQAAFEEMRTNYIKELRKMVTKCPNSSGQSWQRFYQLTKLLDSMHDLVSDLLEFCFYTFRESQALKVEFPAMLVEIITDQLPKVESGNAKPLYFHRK

Q: For `CC(=O)[C@@]12OC(C)(c3ccc(N=C=S)cc3)O[C@@H]1CC1C3CCC4=CC(=O)CC[C@]4(C)C3CC[C@@]12C` (some centres undefined), which relative binding affinity (RBA) [1] is on record?
A: The relative binding affinity (RBA) was 1.3.

Q: And the relative binding affinity (RBA) [2]?
A: The relative binding affinity (RBA) was 0.09.

Q: Which relative binding affinity (RBA) [1] does the source give for `CC(=O)[C@@]12OC(C)(c3c(F)c(F)c(N=[N+]=[N-])c(F)c3F)O[C@@H]1CC1C3CCC4=CC(=O)CC[C@]4(C)C3CC[C@@]12C` (some centres undefined) here?
A: The relative binding affinity (RBA) was 14.

Q: And the relative binding affinity (RBA) [2]?
A: Its relative binding affinity (RBA) is 0.95.

Q: With `CC(=O)[C@@]12OC(C)(c3ccc(F)cc3)O[C@@H]1CC1C3CCC4=CC(=O)CC[C@]4(C)C3CC[C@@]12C` (stereo in doubt; 10) as the compound, how does the relative binding affinity (RBA) [1] read?
A: Its relative binding affinity (RBA) is 53.

Q: What about the relative binding affinity (RBA) [2] of the same compound?
A: Its relative binding affinity (RBA) is 6.

Q: For `CC(=O)[C@@]12OC(C)(c3ccccc3)O[C@@H]1C[C@H]1[C@@H]3CCC4=CC(=O)CC[C@]4(C)[C@H]3CC[C@@]12C` (stereo in doubt; 17), which relative binding affinity (RBA) [1] is on record?
A: Its relative binding affinity (RBA) is 1.2.

Q: How did the relative binding affinity (RBA) [1] turn out when `CC(=O)[C@@]12OC(C)(c3ccc(N=[N+]=[N-])cc3)O[C@@H]1CC1C3CCC4=CC(=O)CC[C@]4(C)C3CC[C@@]12C` (stereo in doubt; 6) was run?
A: Its relative binding affinity (RBA) is 15.

Q: What about the relative binding affinity (RBA) [2] of the same compound?
A: The relative binding affinity (RBA) was 0.13.

Q: How did the relative binding affinity (RBA) [1] turn out when `CC(=O)[C@@]12OC(C)(c3ccc(F)cc3)O[C@@H]1CC1C3CCC4=CC(=O)CC[C@]4(C)C3CC[C@@]12C` (stereo in doubt; 11) was run?
A: Its relative binding affinity (RBA) is 0.56.

Q: `CC(=O)[C@@]12OC(C)(c3ccc(I)cc3)O[C@@H]1CC1C3CCC4=CC(=O)CC[C@]4(C)C3CC[C@@]12C` (some centres undefined) was tested. Which relative binding affinity (RBA) [1] did it give?
A: Its relative binding affinity (RBA) is 25.

Q: What about the relative binding affinity (RBA) [2] of the same compound?
A: The relative binding affinity (RBA) was 0.13.

Q: With `CC(=O)[C@@]12OC(C)(c3c(F)c(F)c(F)c(F)c3F)O[C@@H]1CC1C3CCC4=CC(=O)CC[C@]4(C)C3CC[C@@]12C` (some centres undefined) as the compound, how does the relative binding affinity (RBA) [1] read?
A: The relative binding affinity (RBA) was 20.

Q: What about the relative binding affinity (RBA) [2] of the same compound?
A: Its relative binding affinity (RBA) is 0.65.

Q: How did the relative binding affinity (RBA) [1] turn out when `CC(=O)[C@@]12OC(C)(c3ccco3)OC1CC1C3CCC4=CC(=O)CC[C@]4(C)C3CC[C@@]12C` (some centres undefined) was run?
A: Its relative binding affinity (RBA) is 5.5.

Q: For `CC(=O)[C@@]12OC(C)(c3ccc(N=[N+]=[N-])c(I)c3)O[C@@H]1CC1C3CCC4=CC(=O)CC[C@]4(C)C3CC[C@@]12C` (some centres undefined), which relative binding affinity (RBA) [1] is on record?
A: Its relative binding affinity (RBA) is 2.9.

Q: `CC(=O)[C@@]12OC(C)(C)O[C@@H]1C[C@H]1[C@@H]3CCC4=CC(=O)CC[C@]4(C)[C@H]3CC[C@@]12C` was tested. Which relative binding affinity (RBA) [1] did it give?
A: The relative binding affinity (RBA) was 2.

Q: `CC(=O)[C@H]1CC[C@H]2[C@@H]3CCC4=CC(=O)CC[C@]4(C)[C@H]3CC[C@]12C` was tested. Which relative binding affinity (RBA) [1] did it give?
A: Its relative binding affinity (RBA) is 13.

Q: What does the source list for `CC(=O)[C@@]12OC(C)(c3ccc(C(=O)c4ccccc4)cc3)O[C@@H]1CC1C3CCC4=CC(=O)CC[C@]4(C)C3CC[C@@]12C` (some centres undefined)?
A: relative binding affinity (RBA) [1]: 6.6; relative binding affinity (RBA) [2]: < 0.003

Q: With `CC(=O)[C@@]12OC(C)(c3ccccc3)O[C@@H]1C[C@H]1[C@@H]3CCC4=CC(=O)CC[C@]4(C)[C@H]3CC[C@@]12C` (stereo in doubt; 16) as the compound, how does the relative binding affinity (RBA) [1] read?
A: Its relative binding affinity (RBA) is 16.

Q: And the relative binding affinity (RBA) [2]?
A: The relative binding affinity (RBA) was 1.6.

Q: With `CC(=O)[C@@]12OC(C)(c3ccc(N=[N+]=[N-])cc3)O[C@@H]1CC1C3CCC4=CC(=O)CC[C@]4(C)C3CC[C@@]12C` (stereo in doubt; 7) as the compound, how does the relative binding affinity (RBA) [1] read?
A: Its relative binding affinity (RBA) is 0.18.

Q: How did the relative binding affinity (RBA) [1] turn out when `CC(=O)[C@@]12OC(C)(c3ccc(N)cc3)O[C@@H]1CC1C3CCC4=CC(=O)CC[C@]4(C)C3CC[C@@]12C` (some centres undefined) was run?
A: The relative binding affinity (RBA) was 0.01.
